Hits are enriched below; roughly 2.6% of the tested compounds scored in any of these assays.
Rad51 HR inh: Rad51 (human) homologous recombination inhibition; Q06609; hRad51 DNA strand exchange, fluorescence dequenching; inhibition, % at 10 µM; hit rate 0.085% among 200,000; AID 1385;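 active means inhibition above 40% at the single screening dose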
Target sequence (Q06609 whole entry, looked up): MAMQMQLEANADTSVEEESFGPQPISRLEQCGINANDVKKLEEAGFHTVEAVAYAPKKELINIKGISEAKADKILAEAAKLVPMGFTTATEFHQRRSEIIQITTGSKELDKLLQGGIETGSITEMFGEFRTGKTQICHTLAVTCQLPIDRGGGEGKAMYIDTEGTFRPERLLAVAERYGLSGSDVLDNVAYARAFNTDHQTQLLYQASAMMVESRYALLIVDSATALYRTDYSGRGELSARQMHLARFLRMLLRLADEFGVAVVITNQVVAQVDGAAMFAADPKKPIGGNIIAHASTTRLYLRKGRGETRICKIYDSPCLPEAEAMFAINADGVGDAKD
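System: human Rad51 nucleoprotein filaments preassembled on unlabelled ssDNA. Reagent: labelled 47-mer dsDNA for strand exchange. Schedule: 30-min compound preincubation and 15-min exchange, both room temperature. Measured by: FRET fluorescence dequenching, excitation 485 nm, emission 520 nm. Read-out: Fluorescence-based percent inhibition, control- and blank-normalised. Benchmarks: plate controls and plate blanks.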
KCC2 mod: KCC2 (human) Cl- transport modulation. B-score of Tl+ flux slope (higher = more flux/activation; lower = inhibition) at 10 µM. hit rate 2.2% among 190,000. AID 1456. Q9H2X9. KCC2 cells, thallium flux FluoZin-2 fluorescence;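 active means thallium flux slope and its plate-corrected score both differing from the plate sample mean at a set confidence after two filtering rounds, in either direction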;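 further: slope of fluorescence scaled to starting intensity during 10 to 20 s after thallium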
CHT allo act: allosteric activators of human choline transporter CHT; Q9GZV3; CHT-expressing cells, membrane potential dye, choline EC20; active compounds read high; LV-AA mutant CHT in HEK293 cells; B-score at 10 µM; hit rate 0.49% among 310,000; AID 488977;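 active means initial fluorescence not abnormally high and integrated response B-score, plate-corrected, over 3 SD above library mean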
CHT block: inhibitors of human choline transporter CHT | Q9GZV3 | CHT-expressing cells, membrane potential dye, choline response; active compounds read low | B-score at 10 µM | hit rate 0.86% among 310,000 | AID 488975;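 active means B-score over 3 SD under the library average, and starting fluorescence ratio not unusually high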;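 further: choline stimulus applied at its EC90 after an EC20 pre-addition; B-score computed on integrated fluorescence ratio after choline addition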
KCC2 secondary: confirmation of human KCC2 transport modulators; shares compounds with KCC2 mod; HEK293-KCC2, thallium flux, FluoZin2 fluorescence; active compounds read high; normalised thallium flux (F/F0 slope) at 10 µM; hit rate 15% among 3,700; AID 1713;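 active means thallium flux slope above the same plate's solvent-only control mean plus 3 SD; inconclusive means the two replicate wells disagree; inactive means no significant difference from solvent-only control wells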
KCC2 bumet counter: thallium flux despite bumetanide block in KCC2 cells, secondary assay 3. shares compounds with KCC2 mod. HEK293-KCC2 + bumetanide/ouabain, thallium flux FluoZin2; active compounds read high. normalized thallium flux at 10 µM. hit rate 49% among 3,700;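 active means thallium entry rate above the same plate's blocked-transporter control wells by more than 3 SD; inconclusive means the two repeat wells disagree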;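 further: raw slope of fluorescence over initial fluorescence between 10 and 20 s after thallium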
KCC2 secondary2: KCC2 (human) modulation, second secondary assay. shares compounds with KCC2 mod. HEK293-KCC2, thallium flux FluoZin2 fluorescence; actives lie on both sides; F/F0 rise rate, 10–20 s post-thallium. normalized thallium flux at 10 µM. hit rate 23% among 3,700. AID 1715;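 active means thallium flux slope more than 3 SD above or below the plate's solvent-only control mean, mostly below; inconclusive means the two repeat wells disagreed; inactive means no significant shift from solvent-only controls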
HEK293 Tl flux: acts in parental HEK cells, KCC2 counter-screen; thallium flux rate (normalised fluorescence) at 10 µM; hit rate 46% among 3,700; HEK293 parental cells, thallium flux FluoZin2, ouabain; baseline-ratio fluorescence slope, 10–20 s after thallium; shares compounds with KCC2 mod;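 active means thallium flux rate significantly above the same plate's solvent-only control wells, beyond their mean plus 3 SD; inconclusive means the two replicate wells gave conflicting results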
KCC2 ouabain: confirmation of human KCC2 modulators with ouabain; shares compounds with KCC2 mod; HEK293-KCC2, thallium flux FluoZin2 fluorescence; bidirectional: low = inhibitor, high = activator; raw Tl+ flux slope (below DMSO = inhibition, above = activation) at 10 µM; hit rate 48% among 3,700; AID 1717;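 active means thallium flux slope beyond 3 SD from same-plate DMSO control mean in most replicates, usually higher, sometimes lower; inconclusive means repeat tests gave conflicting results; inactive means no significant difference from controls in most replicates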;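 further: slope of initial-normalized fluorescence between seconds 10 and 20 after thallium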
HEK counter2: counter-screen for KCC2 modulators: effect in parental HEK293 cells | shares compounds with KCC2 mod | thallium flux FluoZin-2 fluorescence slope | thallium flux slope at 10 µM | hit rate 33% among 3,700 | AID 1718;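 active means thallium flux slope above the same plate's solvent-control mean plus 3 SD in both duplicate wells; inconclusive means duplicate wells that disagreed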;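 further: run without ouabain in cells lacking the KCC2 cotransporter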
A number is an active result.

Screening COc1ccc(OC)c(-c2csc(NC(=O)c3ccc4c(c3)OCO4)n2)c1 returned Rad51 HR inh inactive, KCC2 mod 6.7, CHT allo act inactive, CHT block inactive, KCC2 secondary inactive, KCC2 bumet counter inactive, KCC2 secondary2 inactive, HEK293 Tl flux inactive, KCC2 ouabain inactive and HEK counter2 inactive.
For CC(=O)c1sc(-c2ccc(F)cc2)cc1NS(=O)(=O)c1ccccc1 the results were Rad51 HR inh inactive, KCC2 mod 9, CHT allo act inactive, CHT block inactive, KCC2 secondary inactive, KCC2 bumet counter 0.016, KCC2 secondary2 inactive, HEK293 Tl flux 0.015, KCC2 ouabain inconclusive and HEK counter2 inconclusive.
`COc1ccc(C(=O)N2N=C(c3ccccc3)CC2(O)C(F)(F)F)cc1` (stereo not drawn) gave Rad51 HR inh inactive, KCC2 mod 11, KCC2 secondary inactive, KCC2 bumet counter 0.017, KCC2 secondary2 inactive, HEK293 Tl flux 0.014, KCC2 ouabain 0.026 and HEK counter2 0.017.
For CC1CCCN(C(=O)c2cccc(S(=O)(=O)Nc3cc(C(F)(F)F)ccc3Cl)c2)C1 (stereo not drawn) the results were Rad51 HR inh inactive, KCC2 mod -3.7, CHT allo act inactive, CHT block inactive, KCC2 secondary inactive, KCC2 bumet counter inactive, KCC2 secondary2 inactive, HEK293 Tl flux inactive, KCC2 ouabain 0.015 and HEK counter2 inactive.
For Cc1cc(C)cc(-n2ccnc2SCC(=O)O)c1 the results were Rad51 HR inh inactive, KCC2 mod inactive, CHT allo act inactive and CHT block inactive.
For CC(=O)c1cnn(-c2ccc(Cl)c(Cl)c2Cl)c1C the results were Rad51 HR inh inactive, KCC2 mod inactive, CHT allo act inactive and CHT block inactive.
O=S(=O)(CCCc1ccccc1)c1ncn[nH]1 was read as Rad51 HR inh inactive, KCC2 mod 4.67, CHT allo act inactive, CHT block inactive, KCC2 secondary inactive, KCC2 bumet counter inactive, KCC2 secondary2 inactive, HEK293 Tl flux inactive, KCC2 ouabain inactive and HEK counter2 inactive.
Screening O=c1ccc(N=Nc2ccccc2)ccc1O returned Rad51 HR inh inactive, KCC2 mod 151, CHT allo act inactive, CHT block inactive, KCC2 secondary 0.0123, KCC2 bumet counter 0.121, KCC2 secondary2 0.12, HEK293 Tl flux 0.113, KCC2 ouabain 0.116 and HEK counter2 0.109.
Screening N#Cc1c(-c2ccccc2)nc(SCc2nc(N)nc(N3CCCCC3)n2)[nH]c1=O returned Rad51 HR inh inactive, KCC2 mod -2.7, CHT allo act inactive, CHT block inactive, KCC2 secondary inconclusive, KCC2 bumet counter inactive, KCC2 secondary2 0.025, HEK293 Tl flux 0.0059, KCC2 ouabain 0.012 and HEK counter2 inconclusive.
C[C@@H]1CC[C@@]23COC(=O)C2=CCC[C@@H]3[C@@]1(C)CC/C(=C/CO)CO was read as CHT allo act inactive and CHT block inactive.
COc1ccc(OC)c(NC(=O)CN2C(=O)COc3ccc(C)cc32)c1 was read as CHT allo act inactive and CHT block inactive.
Screening CCOC(=O)c1sc(N2N=C(C)C(N=Nc3cccc(C)c3)C2=O)nc1C (stereo not drawn) returned Rad51 HR inh inactive, KCC2 mod 21.9, CHT allo act inactive, CHT block inactive, KCC2 secondary inactive, KCC2 bumet counter 0.0264, KCC2 secondary2 0.0384, HEK293 Tl flux 0.0161, KCC2 ouabain 0.0355 and HEK counter2 0.0185.
For O=C(NC(=S)N1CCc2ccccc21)c1ccccc1Cl the results were CHT allo act inactive and CHT block inactive.
N#C/C(=C(/O)c1ccc(F)cc1)c1nc2ccccc2s1 was read as Rad51 HR inh inactive, KCC2 mod -4.8, CHT allo act inactive, CHT block inactive, KCC2 secondary inactive, KCC2 bumet counter inactive, KCC2 secondary2 inactive, HEK293 Tl flux 0.0059, KCC2 ouabain 0.016 and HEK counter2 inactive.
`CCOC(=O)C1=C(C)N(c2ccc(C)cc2)C(=O)/C1=C\c1ccc(O)c(OC)c1` gave Rad51 HR inh inactive, KCC2 mod inactive, CHT allo act inactive and CHT block inactive.
`O=C(CSCc1ccc(F)cc1)N1CCN(c2ccc(F)cc2)CC1` gave Rad51 HR inh inactive, KCC2 mod -3.6, CHT allo act inactive, CHT block inactive, KCC2 secondary inactive, KCC2 bumet counter inconclusive, KCC2 secondary2 inactive, HEK293 Tl flux inactive, KCC2 ouabain 0.017 and HEK counter2 inactive.
CCOC(=O)n1c(SCC(N)=O)nc2ccccc21 was read as Rad51 HR inh inactive, KCC2 mod inactive, CHT allo act inactive and CHT block inactive.
Screening Cc1ccc(OC(=O)CCC(=O)Nc2ccc(C)c(C)c2)cc1 returned CHT allo act inactive and CHT block inactive.
`COc1cc(C(=O)NC(=S)NNC(=O)c2ccc3c(c2)OCO3)cc(OC)c1OC` gave Rad51 HR inh inactive, KCC2 mod 5.12, CHT allo act inactive, CHT block inactive, KCC2 secondary inactive, KCC2 bumet counter 0.0128, KCC2 secondary2 inactive, HEK293 Tl flux inconclusive, KCC2 ouabain inconclusive and HEK counter2 inactive.
Screening CC1(C)CC(n2c(=S)[nH]c3ccccc3c2=O)CCO1 (stereo not drawn) returned KCC2 mod 14.2, CHT allo act inactive, CHT block inactive, KCC2 secondary inactive, KCC2 bumet counter 0.0353, KCC2 secondary2 inactive, HEK293 Tl flux 0.0222, KCC2 ouabain 0.0308 and HEK counter2 inconclusive.
O=c1ccc(Cc2ccccn2)n[nH]1 was read as Rad51 HR inh inactive, KCC2 mod 2.4, CHT allo act inactive, CHT block inactive, KCC2 secondary inactive, KCC2 bumet counter inactive, KCC2 secondary2 inactive, HEK293 Tl flux inactive, KCC2 ouabain inactive and HEK counter2 inactive.
O=C(/C=C/c1ccc(F)cc1)NC(=S)N1CCN(Cc2ccccc2)CC1 was read as Rad51 HR inh inactive, KCC2 mod 40, CHT allo act inactive, CHT block inactive, KCC2 secondary inactive, KCC2 bumet counter 0.042, KCC2 secondary2 inactive, HEK293 Tl flux 0.03, KCC2 ouabain 0.031 and HEK counter2 0.026.

Screening data: PubChem BioAssay, several laboratories
